Measurements as given in ChEMBL document CHEMBL1138555, “N-acylated and N,N'-diacylated imidazolidine-2-thione derivatives and N,N'-diacylated tetrahydropyrimidine-2(1H)-thione analogues: synthesis and antiproliferative activity” (Eur J Med Chem, 2009).

Tests used:
UACC-62 = test: Growth inhibition of human UACC62 cells after 48 hrs by sulforhodamine B assay; type: functional; conditions: UACC-62, 48 h
Method in brief: (§1)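 NCI in vitro panel screen. Compounds tested at five 10-fold dilutions, 10^-4 to 10^-8 M. Cells in 96-well plates were exposed for the last 48 h of a 72 h incubation. Viability/growth was read by sulforhodamine B protein assay. GI50 is the concentration giving 50% growth inhibition. Values beyond the tested range are reported as greater or less than the maximum or minimum concentration.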

SR = test: Growth inhibition of human SR cells after 48 hrs by sulforhodamine B assay; type: functional; method in brief: as §1
PC-3 = test: Growth inhibition of human PC3 cells after 48 hrs by sulforhodamine B assay; type: functional; conditions: PC-3, 48 h
Method in brief: (§2)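 NCI screen panel. Five 10-fold concentrations from 10^-4 to 10^-8 M. Exposure for the last 48 h of a 72 h incubation. Growth estimated by sulforhodamine B protein assay. GI50 is the concentration giving 50% growth inhibition. Where that level was not reached or was exceeded, the value is given as above or below the highest or lowest concentration tested.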

OVCAR-3 = test: Growth inhibition of human OVCAR-3 cells after 48 hrs by sulforhodamine B assay; type: functional; conditions: OVCAR-3, 48 h; method in brief: as §2
HOP-92 = test: Growth inhibition of human HOP92 cells after 48 hrs by sulforhodamine B assay; type: functional; conditions: HOP-92, 48 h; method in brief: as §2
SN12C = test: Growth inhibition of human SN12C cells after 48 hrs by sulforhodamine B assay; type: functional; method in brief: as §1
MOLT-4 = test: Growth inhibition of human MOLT4 cells after 48 hrs by sulforhodamine B assay; type: functional; conditions: MOLT-4, 48 h; method in brief: as §2
A549 = test: Growth inhibition of human A549 cells after 48 hrs by sulforhodamine B assay; type: functional; conditions: A549, 48 h; method in brief: as §2
IGROV-1 = test: Growth inhibition of human IGROV1 cells after 48 hrs by sulforhodamine B assay; type: functional; conditions: IGROV-1, 48 h; method in brief: as §2
SW-620 = test: Growth inhibition of human SW620 cells after 48 hrs by sulforhodamine B assay; type: functional; conditions: SW-620, 48 h; method in brief: as §1
T47D = test: Growth inhibition of human T47D cells after 48 hrs by sulforhodamine B assay; type: functional; method in brief: as §1
UO-31 = test: Growth inhibition of human UO31 cells after 48 hrs by sulforhodamine B assay; type: functional; conditions: UO-31, 48 h; method in brief: as §1
SF-539 = test: Growth inhibition of human SF539 cells after 48 hrs by sulforhodamine B assay; type: functional; conditions: SF-539, 48 h; method in brief: as §2
SK-MEL-2 = test: Growth inhibition of human SK-MEL-2 cells after 48 hrs by sulforhodamine B assay; type: functional; conditions: SK-MEL-2, 48 h; method in brief: as §2
OVCAR-4 = test: Growth inhibition of human OVCAR4 cells after 48 hrs by sulforhodamine B assay; type: functional; conditions: OVCAR-4, 48 h; method in brief: as §2
SNB-75 = test: Growth inhibition of human SNB75 cells after 48 hrs by sulforhodamine B assay; type: functional; conditions: SNB-75, 48 h; method in brief: as §1
SNB-19 = test: Growth inhibition of human SNB19 cells after 48 hrs by sulforhodamine B assay; type: functional; conditions: SNB-19, 48 h; method in brief: as §1
HT-29 = test: Growth inhibition of human HT-29 cells after 48 hrs by sulforhodamine B assay; type: functional; conditions: HT-29, 48 h; method in brief: as §2
Malme-3M = test: Growth inhibition of human MALME-3M cells after 48 hrs by sulforhodamine B assay; type: functional; method in brief: as §2
COLO 205 = test: Growth inhibition of human COLO205 cells after 48 hrs by sulforhodamine B assay; type: functional; conditions: COLO 205, 48 h; method in brief: as §2
SF-268 = test: Growth inhibition of human SF268 cells after 48 hrs by sulforhodamine B assay; type: functional; conditions: SF-268, 48 h; method in brief: as §2
CCRF-CEM = test: Growth inhibition of human CCRF-CEM cells after 48 hrs by sulforhodamine B assay; type: functional; method in brief: as §2
DU-145 = test: Growth inhibition of human DU145 cells after 48 hrs by sulforhodamine B assay; type: functional; conditions: DU-145, 48 h; method in brief: as §2
SK-OV-3 = test: Growth inhibition of human SKOV3 cells after 48 hrs by sulforhodamine B assay; type: functional; conditions: SK-OV-3, 48 h; method in brief: as §2
NCI-H322M = test: Growth inhibition of human NCI-H322M cells after 48 hrs by sulforhodamine B assay; type: functional; method in brief: as §2
K562 = test: Growth inhibition of human K562 cells after 48 hrs by sulforhodamine B assay; type: functional; conditions: K562, 48 h; method in brief: as §2
NCI-H460 = test: Growth inhibition of human NCI-H460 cells after 48 hrs by sulforhodamine B assay; type: functional; conditions: NCI-H460, 48 h; method in brief: as §2
KM12 = test: Growth inhibition of human KM12 cells after 48 hrs by sulforhodamine B assay; type: functional; conditions: KM12, 48 h; method in brief: as §2
U-251 = test: Growth inhibition of human U251 cells after 48 hrs by sulforhodamine B assay; type: functional; conditions: U-251, 48 h; method in brief: as §1
MT4 = test: Antiproliferative activity against human MT4 cells assessed as reduction of growth by MTT assay; type: functional, cell-based
Method in brief: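 MT-4 lymphoblastoid T cells (ATCC) in RPMI 1640 with 10% FCS, penicillin/streptomycin, checked for mycoplasma. 1 × 10⁴ mock-infected cells per well with serial dilutions from a 100 mM DMSO stock. Incubated 4 days at 37 °C, viable cells counted by MTT. IC50 versus untreated controls by linear regression. Mean of three separate experiments.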

OVCAR-8 = test: Growth inhibition of human OVCAR8 cells after 48 hrs by sulforhodamine B assay; type: functional; conditions: OVCAR-8, 48 h; method in brief: as §2
SF-295 = test: Growth inhibition of human SF295 cells after 48 hrs by sulforhodamine B assay; type: functional; conditions: SF-295, 48 h; method in brief: as §2
MDA-MB-231 = test: Growth inhibition of human MDA-MB-231 cells after 48 hrs by sulforhodamine B assay; type: functional; conditions: MDA-MB-231, 48 h; method in brief: as §2
LOX IMVI = test: Growth inhibition of human LOXIMVI cells after 48 hrs by sulforhodamine B assay; type: functional; method in brief: as §2
[1] = Growth inhibition of human […] cells after 48 hrs by sulforhodamine B assay; type: functional; method in brief: as §2
HCT-15 = test: Growth inhibition of human HCT15 cells after 48 hrs by sulforhodamine B assay; type: functional; conditions: HCT-15, 48 h; method in brief: as §2
EKVX = test: Growth inhibition of human EKVX cells after 48 hrs by sulforhodamine B assay; type: functional; method in brief: as §2
SK-MEL-28 = test: Growth inhibition of human SK-MEL-28 cells after 48 hrs by sulforhodamine B assay; type: functional; conditions: SK-MEL-28, 48 h; method in brief: as §2
CAKI-1 = test: Growth inhibition of human Caki1 cells after 48 hrs by sulforhodamine B assay; type: functional; conditions: CAKI-1, 48 h; method in brief: as §2
TK-10 = test: Growth inhibition of human TK10 cells after 48 hrs by sulforhodamine B assay; type: functional; conditions: TK-10, 48 h; method in brief: as §1
MDA-MB-435 = test: Growth inhibition of human MDA-MB-435 cells after 48 hrs by sulforhodamine B assay; type: functional; conditions: MDA-MB-435, 48 h; method in brief: as §2
SK-MEL-5 = test: Growth inhibition of human SK-MEL-5 cells after 48 hrs by sulforhodamine B assay; type: functional; conditions: SK-MEL-5, 48 h; method in brief: as §2
NCI-H23 = test: Growth inhibition of human NCI-H23 cells after 48 hrs by sulforhodamine B assay; type: functional; conditions: NCI-H23, 48 h; method in brief: as §2
RXF 393 = test: Growth inhibition of human RXF393 cells after 48 hrs by sulforhodamine B assay; type: functional; conditions: RXF 393, 48 h; method in brief: as §2
HL-60(TB) = test: Growth inhibition of human HL-60(TB) cells after 48 hrs by sulforhodamine B assay; type: functional; conditions: HL-60, 48 h
Method in brief: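 NCI 60-cell-line screen protocol: cells exposed to compound at five 10-fold dilutions from 10^-4 to 10^-8 M for the last 48 h of a 72 h incubation. Sulforhodamine B protein assay estimated viability/growth. GI50 (50% growth inhibition) derived; where not reached or exceeded, reported as greater or less than the highest or lowest concentration tested.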

ACHN = test: Growth inhibition of human ACHN cells after 48 hrs by sulforhodamine B assay; type: functional; method in brief: as §2
BT-549 = test: Growth inhibition of human BT549 cells after 48 hrs by sulforhodamine B assay; type: functional; conditions: BT-549, 48 h; method in brief: as §2
MCF7 = test: Growth inhibition of human MCF7 cells after 48 hrs by sulforhodamine B assay; type: functional; conditions: MCF7, 48 h; method in brief: as §2

N#CC(C#N)=CN1CCN(C(=O)c2ccco2)C1=S
GI50 (UACC-62): 8.8 µM | GI50 (SR): 2 µM | GI50 (PC-3): 17.2 µM | GI50 (OVCAR-3): 11.2 µM | GI50 (HOP-92): 22.4 µM | GI50 (SN12C): 3.1 µM | GI50 (MOLT-4): 5.2 µM | GI50 (A549): 13.5 µM | GI50 (IGROV-1): 6.6 µM | GI50 (SW-620): 5.6 µM | GI50 (T47D): 21.2 µM | GI50 (UO-31): 10.5 µM | GI50 (SF-539): 2.5 µM | GI50 (SK-MEL-2): 4.3 µM | GI50 (OVCAR-4): 20.1 µM | GI50 (SNB-75): 40.6 µM | GI50 (SNB-19): 38.7 µM | GI50 (HT-29): 27.7 µM | GI50 (Malme-3M): 47.8 µM | GI50 (COLO 205): 16.5 µM | GI50 (SF-268): 31.4 µM | GI50 (CCRF-CEM): 79.7 µM | GI50 (DU-145): 5.5 µM | GI50 (SK-OV-3): 33.1 µM | GI50 (NCI-H322M): 15.5 µM | GI50 (K562): 6.6 µM | GI50 (NCI-H460): 3.3 µM | GI50 (KM12): 4.1 µM | GI50 (U-251): 6.6 µM | IC50 (MT4): 4.4 µM | GI50 (OVCAR-8): 14.6 µM | GI50 (SF-295): 31.3 µM | GI50 (MDA-MB-231): 2.9 µM | GI50 (LOX IMVI): 3.3 µM | GI50 [1]: 4.5 µM | GI50 (HCT-15): 5.2 µM | GI50 (EKVX): 11.9 µM | GI50 (SK-MEL-28): 12.5 µM | GI50 (CAKI-1): 4.8 µM | GI50 (TK-10): 4.6 µM | GI50 (MDA-MB-435): 5.3 µM | GI50 (SK-MEL-5): 2.9 µM | GI50 (NCI-H23): 5.8 µM | GI50 (RXF 393): 2.6 µM | GI50 (HL-60(TB)): 19.8 µM | GI50 (ACHN): 9.4 µM | GI50 (BT-549): 6.9 µM | GI50 (MCF7): 3.5 µM
